Source: PubChem (NMMLSC)
Only some compounds are listed: those with a hit (about 2.3% of all), similar ones and a draw of the others.
MEKK3 PB1 HTS: modulators of MEKK3-MEK5 PB1 binding, primary screen, biochemical, wildtype MEKK3, multiplex bead flow cytometry, Alexa488-MEK5; Mitogen-activated protein kinase kinase kinase 3 (Homo sapiens), Q99759; bead-based flow cytometry, Alexa488-MEK5 binding to MEKK3; actives lie on both sides; 0 = blocked by unlabeled MEK5, 100 = vehicle; binding response (% of control), % at 10 µM; hit rate 1.4% among 290,000;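 active means binding response more than 3 SD above or below the average of its plate-row segment, actives on both sides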;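 further: Alexa488 bead fluorescence after subtracting the streptavidin-only scavenger bead signal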
Target sequence (Q99759 whole entry, looked up): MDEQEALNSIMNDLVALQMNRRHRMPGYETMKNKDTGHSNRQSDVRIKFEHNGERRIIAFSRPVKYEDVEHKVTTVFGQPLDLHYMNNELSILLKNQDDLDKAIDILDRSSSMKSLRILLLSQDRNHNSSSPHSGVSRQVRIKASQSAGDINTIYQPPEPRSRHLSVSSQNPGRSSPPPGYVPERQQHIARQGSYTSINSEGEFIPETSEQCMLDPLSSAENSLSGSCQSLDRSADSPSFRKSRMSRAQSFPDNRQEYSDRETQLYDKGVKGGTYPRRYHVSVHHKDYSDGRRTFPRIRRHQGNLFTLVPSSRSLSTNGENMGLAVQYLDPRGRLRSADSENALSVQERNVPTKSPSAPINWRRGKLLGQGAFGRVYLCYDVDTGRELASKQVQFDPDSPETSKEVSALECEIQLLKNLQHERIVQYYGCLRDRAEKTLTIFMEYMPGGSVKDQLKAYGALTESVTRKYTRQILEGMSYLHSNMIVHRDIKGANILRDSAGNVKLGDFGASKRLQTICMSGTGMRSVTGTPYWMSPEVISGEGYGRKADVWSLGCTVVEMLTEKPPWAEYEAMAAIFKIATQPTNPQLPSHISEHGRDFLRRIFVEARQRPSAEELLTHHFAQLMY
MEKK2 WT-MEK5: modulators of MEK5 binding to wildtype MEKK2, primary screen, biochemical, multiplex bead flow cytometry, Alexa488-MEK5; Mitogen-activated protein kinase kinase kinase 2 (Homo sapiens), Q9Y2U5; Alexa488-MEK5 binding to MEKK2 WT; actives lie on both sides; binding response (% of control), % at 10 µM; hit rate 1.1% among 290,000; in the data active means binding response below about 67% or above about 130%
Arr AP2 block: inhibitors of beta-arrestin/AP2 binding, primary screen, biochemical, GPCR trafficking, flow cytometry | beta-arrestin 1 C-terminal peptide binding to AP2 beta2-adaptin appendage (human) | FITC-arrestin peptide / GST-AP2 beads; AP2 beta2 appendage carries R879A mutation | inhibition, % at 10 µM | hit rate 0.31% among 340,000 | AID 504490, 2011;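 active means inhibition above a set limit, near 3 SD of compounds lacking own fluorescence, cut at about 54% in these data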
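System: GST-AP2 R879A glutathione beads; medium: PBS, Tween 20 0.05%, BSA 0.1%; reagent: fluorescein-tagged arrestin peptide at 50 nM final; schedule: pre-incubation 12 min, peptide binding 1 h, room temperature; detection: flow cytometry, FL1 (488/535 nm); read-out: inhibition as reduced fluorescein signal on beads, percent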
MEKK2mut PB1 HTS: MEK5 binding signal on mutant MEKK2 PB1, primary screen, biochemical, multiplex bead flow cytometry, Alexa488-MEK5; Alexa488-MEK5 binding to MEKK2 mutant; percent response, % at 10 µM; hit rate 0.35% among 290,000; in the data active means percent response above about 24%, passing the limit was not always enough
MEKK2wt confirm: modulators of MEK5 binding to wildtype MEKK2, confirmation, biochemical, single concentration, multiplex bead flow cytometry; shares compounds with MEKK3 PB1 HTS; Alexa488-MEK5 binding to MEKK2 WT; actives lie on both sides; hit rate 2.4% among 5,900; binding response (% of control), % at 10 µM; in the data active means binding response below about 16% or above about 210%; inactive means in between
MEKK2mut confirm: mutant MEKK2 PB1-MEK5 binding signal retest – biochemical, single concentration, multiplex bead flow cytometry, confirmation. Alexa488-MEK5 binding to MEKK2 mutant. percent response, % at 10 µM. AID 1893, 2009. shares compounds with MEKK3 PB1 HTS. hit rate 2% among 5,900; in the data active means percent response mostly above about 71%, no sharp cut-off; inactive means mostly below about 38%;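 further: higher means compound restores mutant binding toward wildtype level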
MEKK3-MEK5 inh: MEKK3 wild-type PB1 binding to MEK5, inhibitors, confirmation, biochemical, bead multiplex flow cytometry, single concentration, wildtype; hit rate 1.8% among 5,900; AID 1894, 2009; binding response (% of control), % at 10 µM; shares compounds with MEKK3 PB1 HTS; Alexa488-MEK5 binding to MEKK3; stronger effect = lower value;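 active means binding response below 72% of control, or above a set upper limit, though filed actives all read lower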
Hits are given with their value; [ ] = dose if it differs, or a comment.

Results for CCOc1ccc2ncc(C(=O)c3ccc(OC)cc3)c(N3CCN(CC)CC3)c2c1 ?
MEKK3 PB1 HTS: inactive; MEKK2 WT-MEK5: 499.0; Arr AP2 block: inactive; MEKK2mut PB1 HTS: inactive; MEKK2wt confirm: inactive; MEKK2mut confirm: inactive; MEKK3-MEK5 inh: inactive

What do the screens show for `COC(=O)c1ccc2nc(C3CCCCC3)c3c(c2c1)CCC3`?
MEKK3 PB1 HTS: inactive; MEKK2 WT-MEK5: inactive; Arr AP2 block: inactive; MEKK2mut PB1 HTS: inactive

How did Cc1noc(NC(=O)c2ccccc2Cl)c1C#N do in these assays?
MEKK3 PB1 HTS: inactive; MEKK2 WT-MEK5: inactive; Arr AP2 block: inactive; MEKK2mut PB1 HTS: inactive

How did CCC(C)(C)c1ccc(OCCCC[n+]2ccccc2)c(C(C)(C)CC)c1 do in these assays?
MEKK3 PB1 HTS: inactive; MEKK2 WT-MEK5: 185.0; Arr AP2 block: inactive; MEKK2mut PB1 HTS: inactive; MEKK2wt confirm: inactive; MEKK2mut confirm: inactive; MEKK3-MEK5 inh: inactive

Results for Cc1ccc2[nH]c(=O)c(CN(Cc3cccnc3)Cc3nnnn3CC3CCCO3)cc2c1 (stereo not given) ?
MEKK3 PB1 HTS: 135; MEKK2 WT-MEK5: inactive; Arr AP2 block: inactive; MEKK2mut PB1 HTS: inactive; MEKK2wt confirm: inactive; MEKK2mut confirm: inactive; MEKK3-MEK5 inh: inactive

What do the screens show for `COc1ccc(/C=C/CN2CCCC(C(=O)c3ccc(OC)c(F)c3)C2)cc1` (stereo not given)?
MEKK3 PB1 HTS: inactive; MEKK2 WT-MEK5: 140.0; Arr AP2 block: inactive; MEKK2mut PB1 HTS: inactive; MEKK2wt confirm: inactive; MEKK2mut confirm: inactive; MEKK3-MEK5 inh: inactive

How did O=C(COC(=O)c1n[nH]c(=O)c2ccccc12)c1ccccc1 do in these assays?
MEKK3 PB1 HTS: inactive; MEKK2 WT-MEK5: inactive; Arr AP2 block: inactive; MEKK2mut PB1 HTS: inactive

How did CN(CC(=O)NCc1ccccc1F)S(=O)(=O)c1ccc(Cl)cc1 do in these assays?
MEKK3 PB1 HTS: inactive; MEKK2 WT-MEK5: inactive; Arr AP2 block: inactive; MEKK2mut PB1 HTS: inactive

What do the screens show for `O=C1c2ccccc2-c2onc3ccc(NCCCn4ccnc4)c1c23`?
MEKK3 PB1 HTS: 33.0[inhibitor]; MEKK2 WT-MEK5: 28.0[inhibitor]; MEKK2mut PB1 HTS: inactive; MEKK2wt confirm: inactive; MEKK2mut confirm: inactive; MEKK3-MEK5 inh: 42.0

How did O=C(COC(=O)C1CCC(=O)N1)Nc1ccccc1Br (stereo not given) do in these assays?
MEKK3 PB1 HTS: 128.0; MEKK2 WT-MEK5: inactive; Arr AP2 block: inactive; MEKK2mut PB1 HTS: inactive; MEKK2wt confirm: inactive; MEKK2mut confirm: inactive; MEKK3-MEK5 inh: inactive

What do the screens show for `CC1=NN(c2ccccc2)C(=O)/C1=C/c1ccc(Cl)cc1`?
MEKK3 PB1 HTS: inactive; MEKK2 WT-MEK5: inactive; Arr AP2 block: inactive; MEKK2mut PB1 HTS: inactive

How did CCN(CC)CCCN(C(=O)c1ccc(Br)cc1)c1nc(-c2ccc(OC)cc2)cs1 do in these assays?
MEKK3 PB1 HTS: inactive; MEKK2 WT-MEK5: 176; Arr AP2 block: inactive; MEKK2mut PB1 HTS: 24; MEKK2wt confirm: inactive; MEKK2mut confirm: inactive; MEKK3-MEK5 inh: inactive

Results for CC(=O)NS(=O)(=O)c1ccc(NC(=O)c2cc(-c3ccc(C)cc3)nc3ccccc23)cc1 ?
MEKK3 PB1 HTS: inactive; MEKK2 WT-MEK5: inactive; Arr AP2 block: inactive; MEKK2mut PB1 HTS: inactive

What do the screens show for `O=C(Nc1cccc([N+](=O)[O-])c1)c1ccncc1`?
MEKK3 PB1 HTS: 141.0; MEKK2 WT-MEK5: inactive; Arr AP2 block: inactive; MEKK2mut PB1 HTS: inactive; MEKK2wt confirm: inactive; MEKK2mut confirm: inactive; MEKK3-MEK5 inh: inactive

How did C[C@H]1CN(CCc2ccccc2)C(=O)[C@@H]1CC(=O)NCc1ccccc1 do in these assays?
MEKK3 PB1 HTS: inactive; MEKK2 WT-MEK5: inactive; Arr AP2 block: inactive; MEKK2mut PB1 HTS: inactive

What do the screens show for `COc1ccc(C(CC(=O)O)NC(=O)c2ccco2)cc1OC` (stereo not given)?
MEKK3 PB1 HTS: inactive; MEKK2 WT-MEK5: inactive; Arr AP2 block: inactive; MEKK2mut PB1 HTS: 24.0; MEKK2wt confirm: inactive; MEKK2mut confirm: inactive; MEKK3-MEK5 inh: inactive

How did CC(C)Cn1c(=O)c(CCC(=O)Nc2ccc(N3CCOCC3)cc2)nc2cc(Cl)ccc21 do in these assays?
MEKK3 PB1 HTS: inactive; MEKK2 WT-MEK5: inactive; Arr AP2 block: inactive; MEKK2mut PB1 HTS: inactive

What do the screens show for `CN(CC1CCOCC1)C(=O)CC1C(=O)NCCN1C/C=C/c1ccccc1` (stereo not given)?
MEKK3 PB1 HTS: inactive; MEKK2 WT-MEK5: inactive; Arr AP2 block: inactive; MEKK2mut PB1 HTS: inactive

What do the screens show for `O=C(Nc1cccc(NS(=O)(=O)c2ccc(S(=O)(=O)NC3CC3)cc2)c1)c1ccccn1`?
MEKK3 PB1 HTS: 124.0; MEKK2 WT-MEK5: inactive; Arr AP2 block: inactive; MEKK2mut PB1 HTS: inactive; MEKK2wt confirm: inactive; MEKK2mut confirm: inactive; MEKK3-MEK5 inh: inactive

Results for O=C(O)CCCn1c(O)c(C=C2N=c3ccccc3=N2)sc1=S ?
MEKK3 PB1 HTS: inactive; MEKK2 WT-MEK5: inactive; Arr AP2 block: inactive; MEKK2mut PB1 HTS: inactive

How did Oc1ccc(Cl)cc1/C=C/c1ccc2cccc(O)c2n1 do in these assays?
MEKK3 PB1 HTS: 128; MEKK2 WT-MEK5: inactive; Arr AP2 block: inactive; MEKK2mut PB1 HTS: inactive; MEKK2wt confirm: inactive; MEKK2mut confirm: inactive; MEKK3-MEK5 inh: inactive

Results for CC(NC(=O)CCn1nc(-c2ccc(Cl)cc2)ccc1=O)c1ccccc1 (stereo not given) ?
MEKK3 PB1 HTS: inactive; MEKK2 WT-MEK5: inactive; Arr AP2 block: inactive; MEKK2mut PB1 HTS: inactive

Results for Nc1nc(Nc2ccc(Cl)cc2)n[nH]1 ?
MEKK3 PB1 HTS: inactive; MEKK2 WT-MEK5: inactive; Arr AP2 block: inactive; MEKK2mut PB1 HTS: inactive

How did COC(=O)c1c(NC(=O)CN2CCN(C(=O)c3ccco3)CC2)c2cc(C)ccc2n1C do in these assays?
MEKK3 PB1 HTS: inactive; MEKK2 WT-MEK5: inactive; Arr AP2 block: inactive; MEKK2mut PB1 HTS: inactive

How did O=C(CC1(c2ccc(Cl)cc2)C2CC3CC(C2)CC1C3)NCCO (stereo not given) do in these assays?
MEKK3 PB1 HTS: inactive; MEKK2 WT-MEK5: inactive; Arr AP2 block: inactive; MEKK2mut PB1 HTS: inactive

What do the screens show for `CC(C)NCc1cc(Br)ccc1OCc1ccccc1`?
MEKK3 PB1 HTS: inactive; MEKK2 WT-MEK5: inactive; Arr AP2 block: inactive; MEKK2mut PB1 HTS: inactive

Results for COc1ccc(C(=O)Nc2ccccc2C(=O)NCCCn2ccnc2)cc1 ?
MEKK3 PB1 HTS: 122; MEKK2 WT-MEK5: inactive; Arr AP2 block: inactive; MEKK2mut PB1 HTS: inactive; MEKK2wt confirm: inactive; MEKK2mut confirm: inactive; MEKK3-MEK5 inh: inactive
